Data reported in ChEMBL document CHEMBL1649306, “Arylimidamide DB766, a potential chemotherapeutic candidate for Chagas' disease treatment” (Antimicrob Agents Chemother, 2010).
“And” between values parts separate entries of the source, which are not always exact repeats. Identical values can stand only once. The source made the active and inactive calls. The calls are words filed in the database; no cut-off is given here.

Columns and labels:
Trypanosoma cruzi [1] = assay: Antitrypanosomal activity against Trypanosoma cruzi Columbian bloodstream forms infected in C3H mouse assessed as reduction in parasite-induced weight loss at 100 mg/kg/day, po administered 5 days postinfection for 10 consecutive days measured after 120 days; assay type: functional, organism-based
Method in brief: (§1)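 Body weight of infected, treated mice followed from 0 to 120 dpi.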

Trypanosoma cruzi [2] = assay: Antitrypanosomal activity against bloodstream forms of Trypanosoma cruzi Y after 24 hrs by light microscopy in presence of 50% mouse blood; assay type: functional, organism-based
Method in brief: (§2)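 Bloodstream trypomastigotes kept at 4°C for 24 h in freshly isolated 50% mouse blood with serial dilutions (up to 32 μM). Motile live parasites counted in a Neubauer chamber by light microscopy; IC50 calculated as concentration reducing parasite number by 50%.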

[3] = Cytotoxicity against Swiss-Webster mouse cardiomyocytes after 24 hrs by MTT assay; assay type: cell-based, Cardiomyocyte; settings: read-out: LC50
Method in brief: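 Primary embryonic cardiomyocytes from Swiss mice, uninfected, incubated 24 h or 72 h at 37°C, 5% CO2, with 0 to 96 μM in DMEM. MTT read at 490 nm; LC50 taken as concentration reducing viability by 50%; at least three experiments in duplicate.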

Trypanosoma cruzi [4] = assay: Antitrypanosomal activity against Trypanosoma cruzi Columbian bloodstream forms infected in C3H mouse assessed as reduction in parasite-induced weight loss at 25 mg/kg/day, ip administered 5 days postinfection for 10 consecutive days measured after 120 days; assay type: functional, organism-based; method in brief: as §1
Trypanosoma cruzi [5] = assay: Antitrypanosomal activity against bloodstream forms of Trypanosoma cruzi Y infected in Swiss mouse cardiomyocytes assessed as parasite mitochondrial swelling at 10 ug/ml after 24 hrs by transmission electron microscopy; assay type: functional, organism-based
Method in brief: (§3)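 Y-strain bloodstream trypomastigotes treated 2 to 24 h at 37°C. Fixed 60 min at 4°C in 2.5% glutaraldehyde in 0.1 M cacodylate, pH 7.2. Postfixed 1 h at 4°C in 1% OsO4 with 0.8% potassium ferricyanide. Acetone-dehydrated, Epon-embedded, sections stained with uranyl acetate and lead citrate, ultrastructure examined by TEM.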

Trypanosoma cruzi [6] = assay: Antitrypanosomal activity against bloodstream forms of Trypanosoma cruzi Y infected in Swiss mouse cardiomyocytes assessed as parasite crista dilation at 10 ug/ml after 2 hrs by transmission electron microscopy; assay type: functional, organism-based; method in brief: as §3
Trypanosoma cruzi [7] = assay: Antitrypanosomal activity against bloodstream forms of Trypanosoma cruzi CL after 24 hrs by light microscopy in presence of 50% mouse blood; assay type: functional, organism-based; method in brief: as §2
Mus musculus [8] = assay: Toxicity in male Swiss-Webster mouse assessed as weight loss at cumulative dose of 200 mg/kg, ip measured after 48 hrs; assay type: organism-based; design: dose 200 mg/kg, route intraperitoneal; settings: in vivo
Method in brief: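 Acute toxicity in 8–10-week-old Swiss Webster mice. i.p. injections every 2 h of 5, 15, 30, 50 and 100 mg/kg (cumulative 200 mg/kg) on day 1. Toxic and subtoxic signs inspected on days 2 and 3 per OECD guidelines; outcome read 48 h after injection.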

Trypanosoma cruzi [9] = assay: Antitrypanosomal activity against Trypanosoma cruzi Y infected in Swiss-Webster mouse assessed as decrease in parasite-induced weight loss at 100 mg/kg/day, ip administered 5 days post-infection for 10 consecutive days measured on day 120; assay type: functional, organism-based; method in brief: as §1
Trypanosoma cruzi [10] = assay: Antitrypanosomal activity against bloodstream forms of Trypanosoma cruzi Y after 2 hrs by light microscopy in presence of 96% mouse blood; assay type: functional, organism-based
Method in brief: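 Bloodstream trypomastigotes held at 4°C in freshly isolated mouse blood (96%) with serial dilutions up to 32 μM. Live motile parasites counted by light microscopy in a Neubauer chamber, giving an IC50 for each exposure time.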

Trypanosoma cruzi [11] = assay: Antitrypanosomal activity against Trypanosoma cruzi Y bloodstream forms infected in Swiss-Webster mouse assessed as decrease in parasite-induced cardiac inflammation in mouse at 100 mg/kg/day, ip administered 5 days postinfection for 10 alternate days measured after 14 days postinfection; assay type: functional, Heart; design: scale not given: the % may be the effect or the level left; settings: route intraperitoneal
Trypanosoma cruzi [12] = assay: Antitrypanosomal activity against Trypanosoma cruzi Columbian bloodstream forms infected in C3H mouse assessed as decrease in parasite load at 100 mg/kg/day, ip administered 5 days postinfection for 10 consecutive days measured after 41days post infection; assay type: functional, organism-based
Method in brief: (§4)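 C3H/He mice infected i.p. with 10^3 or 5 × 10^3 Colombian strain bloodstream forms. Treated daily for 10 days with 0.1 ml i.p. or by gavage, reference drug given by gavage. Parasitemia measured by the Pizzi-Brener method; n ≥ 6 parasitemic mice per group.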

Trypanosoma cruzi [13] = assay: Antitrypanosomal activity against Trypanosoma cruzi Columbian bloodstream forms infected in C3H mouse assessed as decrease in parasite load at 50 mg/kg/day, po administered 5 days postinfection for 10 consecutive days measured after 41 days; assay type: functional, organism-based; method in brief: as §4
Trypanosoma cruzi [14] = assay: Antitrypanosomal activity against Trypanosoma cruzi Columbian bloodstream forms infected in C3H mouse assessed as decrease in parasite load at 100 mg/kg/day, ip administered 5 days postinfection for 10 consecutive days measured after 31 days; assay type: functional; design: scale not given: the % may be the effect or the level left; settings: route intraperitoneal; method in brief: as §4
Trypanosoma cruzi [15] = assay: Antitrypanosomal activity against Trypanosoma cruzi Y bloodstream forms infected in Swiss-Webster mouse assessed as survival of mouse at 50 mg/kg/day, ip p administered 5 days postinfection for 10 consecutive days measured on day 120; assay type: functional, organism-based
Method in brief: (§5)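 Male Swiss mice infected i.p. with 10^4 Y strain bloodstream forms. Given 0.2 ml i.p. at 5 and 8 dpi, or daily for 10 days from 5 dpi; reference drug given by gavage. Parasitemia measured by the Pizzi-Brener method, cumulative mortality checked daily to 120 dpi, n ≥ 6 per group.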

Trypanosoma cruzi [16] = assay: Selectivity ratio of IC50 for Trypanosoma cruzi Y bloodstream forms to IC50 for Trypanosoma cruzi Y amastigotes; assay type: functional
Trypanosoma cruzi [17] = assay: Antitrypanosomal activity against Trypanosoma cruzi Columbian bloodstream forms infected in C3H mouse assessed as decrease in parasite load at 50 mg/kg/day, ip p administered 5 days postinfection for 10 consecutive days measured after 120 days; assay type: functional, organism-based
Trypanosoma cruzi [18] = assay: Antitrypanosomal activity against Trypanosoma cruzi Y bloodstream forms infected in Swiss-Webster mouse assessed as survival of mouse at 25 mg/kg/day, ip administered 8 days postinfection measured on day 120; assay type: functional, organism-based; method in brief: as §5
Mus musculus [19] = assay: Toxicity in female Swiss-Webster mouse assessed as mortality at cumulative dose of 200 mg/kg, ip measured after 48 hrs; assay type: organism-based; design: dose 200 mg/kg, route intraperitoneal; settings: in vivo
Method in brief: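 Uninfected 8–10-week-old female and male Swiss Webster and C3H/He (H-2k) mice injected i.p. on day 1 every 2 h with escalating doses: 5, 15, 30, 50 and 100 mg/kg (cumulative 20, 50, 100, 200 mg/kg). Toxic and subtoxic signs inspected on days 2–3 per OECD guidelines; tolerated dose set at 48 h.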

Trypanosoma cruzi [20] = assay: Antitrypanosomal activity against Trypanosoma cruzi Y bloodstream forms infected in Swiss-Webster mouse assessed as reduction in parasite-induced weight loss in mouse at 100 mg/kg/day, po administered 5 days postinfection for 10 consecutive days measured on day 120; assay type: functional, organism-based; method in brief: as §1
Trypanosoma cruzi [21] = assay: Antitrypanosomal activity against Trypanosoma cruzi Columbian bloodstream forms infected in C3H mouse assessed as reduction in parasite-induced weight loss at 50 mg/kg/day, ip administered 5 days postinfection for 10 consecutive days measured after 120 days; assay type: functional, organism-based; method in brief: as §1
Trypanosoma cruzi [22] = assay: Antitrypanosomal activity against Trypanosoma cruzi 956 epimastigotes after 24 hrs by light microscopy; assay type: functional, organism-based; settings: Trypanosoma cruzi, 956, 24 h
Method in brief: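 Epimastigotes from 5-day exponential cultures, 5 × 10^6 parasites/ml in LIT medium, incubated at 28°C up to 96 h with DB766 0 to 32 μM or Bz 0 to 250 μM. Counted daily in a Neubauer chamber. IC50 averaged from at least three determinations in duplicate.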

Trypanosoma cruzi [23] = assay: Antitrypanosomal activity against Trypanosoma cruzi Y amastigotes infected in Swiss-Webster CM cells assessed as parasite DNA to host cell nucleus ratio at 10 ug/ml after 1 hr by fluorescence and transmission electron microscopy analysis; assay type: functional

## CC(C)Oc1cc(NC(=N)c2ccccn2)ccc1-c1ccc(-c2ccc(NC(=N)c3ccccn3)cc2OC(C)C)o1
Trypanosoma cruzi [1]
  Activity: inactive
Trypanosoma cruzi [2]
  IC50: 710 nM
[3]
  CC50 at 24 h: > 32000 nM
Trypanosoma cruzi [4]
  Activity: inactive
Trypanosoma cruzi [5]
  Activity: Active
Trypanosoma cruzi [6]
  Activity: Active
Trypanosoma cruzi [7]
  IC50: 710 nM
Mus musculus [8]
  Activity: 10%
Trypanosoma cruzi [9]
  Activity: inactive
Trypanosoma cruzi [10]
  IC50: 560 nM
Trypanosoma cruzi [11]
  Activity: 78%
Trypanosoma cruzi [12]
  Activity: Active
Trypanosoma cruzi [13]
  Activity: Active
Trypanosoma cruzi [14]
  Activity: 100%
Trypanosoma cruzi [15]
  Activity: Active
Trypanosoma cruzi [16]
  Selectivity ratio: >533 and 714
Trypanosoma cruzi [17]
  Activity: Active
Trypanosoma cruzi [18]
  Activity: Active
Mus musculus [19]
  Activity: Non-toxic
Trypanosoma cruzi [20]
  Activity: Active
Trypanosoma cruzi [21]
  Activity: Active
Trypanosoma cruzi [22]
  IC50: 160 nM
  IC90: 320 nM
Trypanosoma cruzi [23]
  Ratio: 2.1
